In one experiment the test system is HeLa. In words: The cytotoxic activity was determined against HeLa cell line. The format is functional, Mus musculus. To be noted: Homo sapiens, read-out: ED50 (the source's name). In outline: (§1)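 KB or HeLa monolayers were grown in Eagle's MEM with 10% fetal calf serum and subcultured every 6–7 days. Drugs were suspended in sterile 0.5% carboxymethylcellulose. 6-Mercaptopurine at 1 μM was the positive control in every run. Cytotoxic concentration is expressed in μg/mL.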

A further experiment relates to KB. In words: The cytotoxic activity was determined against KB cell line. To be noted: Homo sapiens, read-out: ED50 (the source's name). The format is functional, Mus musculus. The method, boiled down: as §1
The test system of experiment [1] is P388. In words: Percentage of treated /control was determined against P-388 leukemia in […] mice, at a dose of 320 mg/kg. The format is functional, Mus musculus.
For experiment [2], the system named is Mus musculus. In words: Long term survivors/no of treated mice was determined for Ehrlich Ascites tumor after intraperitoneal administration at a dose of 100 mg/kg in mice; 12/12. It counts as functional.
The subject of experiment [3] is Mus musculus. In words: Antitumor activity against Ehrlich Ascites tumor after intraperitoneal administration at a dose of 200 mg/kg in mice; 6/6. The format is functional.
The subject of experiment [4] is Mus musculus. In words: Percentage of treated /control was determined against P-388 ascitic leukemia in […] mice, at a dose of 200 mg/kg. The format is functional. The method, boiled down:
(§2)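 Female BDF1 mice bearing P-388 ascitic leukemia, run per standard NCI protocol. Single ip dose on day 1, suspended in 0.9% NaCl with 0.10% Tween 80 and serially diluted in saline. T/C% = median survival time of treated mice / median survival of controls × 100. 5-Fluorouracil at 200 mg/kg as positive control. Groups of 6; mean of three tests.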

Experiment [5] has as its system Mus musculus. In words: Percentage of treated /control was determined for Ehrlich Ascites tumor after intraperitoneal administration at a dose of 250 mg/kg in mice. The format is functional. In outline:
(§3)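 Female Albino Swiss mice, five to six weight-matched per group, implanted ip with 1×10^6 viable Ehrlich ascites cells (Trypan blue count). Single ip dose 24 h after implantation (day 1), suspended in 0.9% NaCl with 0.10% Tween 80 and serially diluted in saline. T/C% read at day 12. Survival followed 60 days. Mean of three tests (two at 90 and 100 mg/kg).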

Experiment [6] deals with Mus musculus. In words: Number of toxic death/ no of treated mice was determined for Ehrlich Ascites tumor after intraperitoneal administration at a dose of 400 mg/kg in mice; 6/6. The format is functional.
Experiment [7] has as its system Mus musculus. In words: Antitumor activity against Ehrlich Ascites tumor after intraperitoneal administration at a dose of 150 mg/kg in mice; 6/6. It counts as functional.
Experiment [8] concerns Mus musculus. In words: Long term survivors/no of treated mice was determined for Ehrlich Ascites tumor after intraperitoneal administration at a dose of 250 mg/kg in mice; 15/18.
The test system of experiment [9] is Mus musculus. In words: Antitumor activity against Ehrlich Ascites tumor after intraperitoneal administration at a dose of 250 mg/kg in mice; 6/6. The format is functional.
The subject of experiment [10] is Mus musculus. In words: No of survivors was determined for P-388 ascitic leukemia in mice, at a dose of 100 mg/kg; 6/6. It counts as functional.
The test system of experiment [11] is Mus musculus. In words: Percentage of treated /control was determined for Ehrlich Ascites tumor after intraperitoneal administration at a dose of 200 mg/kg in mice. The format is functional. The method, boiled down: as §3
Experiment [12] deals with Mus musculus. In words: Long term survivors/no of treated mice was determined for Ehrlich Ascites tumor after intraperitoneal administration at a dose of 90 mg/kg in mice; 5/10. The format is functional.
Experiment [13] concerns Mus musculus. In words: Long term survivors/no of treated mice was determined for Ehrlich Ascites tumor after intraperitoneal administration at a dose of 150 mg/kg in mice; 15/18.
The test system of experiment [14] is Mus musculus. In words: Number of toxic death/ no of treated was determined for P-388 ascitic leukemia in mice, at a dose of 400 mg/kg; 6/6. The format is functional.
For experiment [15], the system named is Mus musculus. In words: No of survivors was determined for Ehrlich Ascites tumor after intraperitoneal administration at a dose of 100 mg/kg in mice; 6/6. It counts as functional.
Experiment [16] relates to Mus musculus. In words: Long term survivors/no of treated mice was determined for Ehrlich Ascites tumor after intraperitoneal administration at a dose of 200 mg/kg in mice; 18/18.
Experiment [17] relates to Mus musculus. In words: Antitumor activity against Ehrlich Ascites tumor after intraperitoneal administration at a dose of 90 mg/kg in mice; 3/5. The format is functional.
The test system of experiment [18] is Mus musculus. In words: Percentage of treated /control was determined against P-388 ascitic leukemia in mice, at a dose of 100 mg/kg. The format is functional. The method, boiled down: as §2
Experiment [19] deals with Mus musculus. In words: Percentage of treated /control was determined for Ehrlich Ascites tumor after intraperitoneal administration at a dose of 150 mg/kg in mice. It counts as functional. The method, boiled down:
as §3

The test system of experiment [20] is Mus musculus. In words: Antitumor activity against P-388 ascitic leukemia in mice, at a dose of 200 mg/kg; 6/6. It counts as functional.
Experiment [21] relates to Mus musculus. In words: Antitumor activity against P-388 ascitic leukemia in mice, at a dose of 400 mg/kg; 0/6. It counts as functional.
For experiment [22], the system named is Mus musculus. In words: Percentage of treated /control was determined for Ehrlich Ascites tumor after intraperitoneal administration at a dose of 90 mg/kg in mice. The format is functional. In outline:
as §3

Experiment [23] deals with Mus musculus. In words: Antitumor activity against Ehrlich Ascites tumor after intraperitoneal administration at a dose of 400 mg/kg in mice; 0/6. It counts as functional.
Experiment [24] relates to Mus musculus. In words: Percentage of treated /control was determined for Ehrlich Ascites tumor after intraperitoneal administration at a dose of 100 mg/kg in mice. It counts as functional. In outline:
as §3

Experiment [25] deals with P388. In words: Percentage of treated /control was determined against P-388 leukemia in […] mice, at a dose of 100 mg/kg. The format is functional, Mus musculus. The method, boiled down:
as §2

The values that follow come from ChEMBL document CHEMBL1122150, “Synthesis and biological activity of benzothiazolo- and benzoxazolo[3,2-a]quinolinium salts” (1982).

As for `O=[N+]([O-])c1ccc2c(ccc3oc4ccccc4[n+]32)c1.[O-][Cl+3]([O-])([O-])[O-]`, the EC50 with HeLa worked out at 15 mg/L; in the experiment with KB, 12 mg/L.
For the compound `COc1cc2c(ccc3c4cc(OC)c(OC)cc4c[n+](C)c23)cc1O.[Cl-]` [FAGARONINE], the T/C in the experiment on P388 [1] was 290%. Further, the EC50 in the experiment with KB is 0.7 mg/L.
In the case of `O=[N+]([O-])c1ccc2c(ccc3sc4ccccc4[n+]32)c1.[O-][Cl+3]([O-])([O-])[O-]`, the LTS with Mus musculus [2] came to 12; in the experiment on Mus musculus [8], 15; in the experiment on Mus musculus [12] it was 5; with Mus musculus [13], 15; with Mus musculus [16] it was 18. Also, the Survival in the experiment on Mus musculus [3] stood at 6; with Mus musculus [7], 6; with Mus musculus [9], 6; in the experiment with Mus musculus [10] it was 6; in the experiment on Mus musculus [15], 6; in the experiment on Mus musculus [17], 3. Besides, the results for the Survival with Mus musculus [20], in the experiment with Mus musculus [21] and in the experiment on Mus musculus [23] were 6, 0 and 0, respectively. Besides, the T/C with Mus musculus [4] is 218%; in the experiment on Mus musculus [5] it was -2.5%; with Mus musculus [11], -6.2%; in the experiment with Mus musculus [18], 153%; with Mus musculus [19], -0.4%; in the experiment with Mus musculus [22] it was 57.3%. For the same compound, the T/C in the experiment with Mus musculus [24] stood at 35.8%. For the same compound, the Toxicity with Mus musculus [6] and with Mus musculus [14] was 6 throughout. Besides, the EC50 with HeLa came out at 0.9 mg/L; in the experiment on KB it was 0.6 mg/L.
Turning to `COc1cc2c[n+](C)c3c4cc5c(cc4ccc3c2cc1OC)OCO5.[Cl-]` [NITIDINE CHLORIDE], the T/C in the experiment with P388 [25] is reported as 129%.
